In paper PMC10685179 (RSC Advances, 2023):
In brackets after ≈: the same amount, converted by molar mass. Like-named read-outs stand apart in the source and are kept apart here. Blank lines part the entries; values can stand above or below the compound they belong to.

Experiments:
[1] = tested on: E. coli KA780; test: Agar well-diffusion, inhibition zone; assay type: cell-based, Escherichia coli; details: for zone of inhibition at 10 µM: Escherichia coli, KA780, read-out: Average diameter of inhibition zone (ZI); for Average diameter of inhibition zone (ZI): 10 μM (DMSO), mean of three ± SEM
Method in brief: (§1)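 Clinical MDR isolates from complicated UTI patients. Suspensions were made in Tryptic Soya and Sabouraud broths from subcultures on Tryptic Soya and Sabouraud agar plates. Agar well diffusion followed CLSI guidelines, with test compounds applied at 10 μM in DMSO. Fosfomycin and fluconazole were positive controls and DMSO the negative control. Zone diameters were read in mm, in triplicate.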

[2] = tested on: fungal isolates; test: Broth microdilution MIC/MFC, fungal panel; assay type: cell-based
[3] = tested on: C. albicans KA205; test: Agar well-diffusion, inhibition zone; assay type: cell-based, Candida albicans
Method in brief: as §1

[4] = tested on: C. albicans KA205; test: Broth microdilution MIC and MFC; assay type: cell-based; details: Candida albicans; for MIC: KA205, 24 h; for MFC: KA205, read-out: MFC/MIC
[5] = tested on: P. mirabilis KA320; test: Broth microdilution MIC and MBC; assay type: cell-based; details: Proteus mirabilis; for MIC: KA320, 24 h; for MBC: KA320, read-out: MBC/MIC
[6] = tested on: E. coli KA780; test: Broth microdilution MIC and MBC; assay type: cell-based; details: Escherichia coli; for MIC: KA780, 24 h; for MBC: KA780, read-out: MBC/MIC
[7] = tested on: C. tropicalis KA205; test: Broth microdilution MIC and MFC; assay type: cell-based; details: Candida tropicalis; for MIC: KA205, 24 h; for MFC: KA205, read-out: MFC/MIC
[8] = tested on: P. mirabilis KA320; test: Agar well-diffusion, inhibition zone; assay type: cell-based, Proteus mirabilis; details: for zone of inhibition at 10 µM: Proteus mirabilis, KA320, read-out: Average diameter of inhibition zone (ZI)
Method in brief: as §1

[9] = tested on: C. tropicalis KA205; test: Agar well-diffusion, inhibition zone; assay type: cell-based, Candida tropicalis
Method in brief: as §1

[10] = tested on: S. aureus KA112; test: Agar well-diffusion, inhibition zone; assay type: cell-based, Staphylococcus aureus; details: for zone of inhibition at 10 µM: Staphylococcus aureus, KA112, read-out: Average diameter of inhibition zone (ZI)
Method in brief: as §1

[11] = tested on: S. aureus KA112; test: Broth microdilution MIC and MBC; assay type: cell-based; details: Staphylococcus aureus; for MIC: KA112, 24 h; for MBC: KA112, read-out: MBC/MIC
[12] = tested on: E. faecalis KA247; test: Broth microdilution MIC and MBC; assay type: cell-based; details: Enterococcus faecalis, KA247, 24 h
[13] = tested on: E. faecalis KA247; test: Agar well-diffusion, inhibition zone; assay type: cell-based, Enterococcus faecalis; details: for zone of inhibition at 10 µM: Enterococcus faecalis, KA247, read-out: Average diameter of inhibition zone (ZI)
Method in brief: as §1

[14] = tested on: bacterial isolates; test: Time-kill kinetics, bacterial isolates; assay type: cell-based; details: at MIC
Method in brief: (§2)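 Untreated organisms served as controls. Bacteria were sampled at 0, 2, 4, 6, 8, 12, 18 and 24 h, and fungi at 0, 2, 4, 6, 8, 18, 24 and 48 h. Counts were made by plate count and plotted as log10 CFU mL−1 versus time.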

[15] = target: E. coli MurA enzyme (Escherichia coli, UniProt P0A749); test: MurA enzyme inhibition assay; assay type: biochemical; details: for remaining activity at 100 µM: read-out: RA (residual activity), at 100 μM
[16] = tested on: E. coli KA780; test: Checkerboard microdilution synergy with fosfomycin; assay type: cell-based, Escherichia coli
[17] = tested on: fosfomycin-resistant (FO-R) E. coli KA780; test: SEM of outer membrane integrity; assay type: cell-based; details: at MIC, compared with DMSO
[18] = tested on: S. aureus KA112; test: Checkerboard microdilution synergy with fosfomycin; assay type: cell-based, Staphylococcus aureus
[19] = tested on: C. tropicalis KA205; test: Checkerboard microdilution synergy with fluconazole; assay type: cell-based, Candida tropicalis
[20] = Physical and chemical stability after gamma irradiation; assay type: physicochemical; details: gamma radiation 3.0 kGy to 20.0 kGy
Method in brief: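 Compound powders in sterile tubes were irradiated by a 60Co source at 3.0, 5.0, 7.0, 10.0, 15.0 and 20.0 kGy, at a dose rate of 0.9 kGy h−1. Non-irradiated and irradiated samples were checked for physical and chemical changes by UV-VIS spectrophotometry at 560 nm.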

[21] = tested on: MDR microbial isolates; test: Time-kill kinetics, whole panel; assay type: cell-based; details: all pathogenic isolates
Method in brief: as §2

[22] = tested on: fungal isolates; test: Time-kill kinetics, fungal isolates; assay type: cell-based; details: at MIC
Method in brief: as §2

[23] = tested on: E. faecalis KA247; test: Checkerboard microdilution synergy with fosfomycin; assay type: cell-based, Enterococcus faecalis
[24] = tested on: P. mirabilis KA320; test: Checkerboard microdilution synergy with fosfomycin; assay type: cell-based, Proteus mirabilis
[25] = tested on: BNL: mouse normal liver cells; test: SRB cytotoxicity assay on normal cells; assay type: cell-based
Method in brief: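 Mouse normal liver BNL cells were grown in DMEM with 10% heat-inactivated FBS, penicillin and streptomycin, at 37 °C in 5% CO2. […] SRB assay: 10% TCA fixation at 4 °C for 1 h, 0.4% SRB for 10 min at room temperature, 1% acetic acid washes, 10 mM Tris solubilisation, absorbance at 540 nm. Mean of three, with SD.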

[26] = tested on: MDR bacterial and fungal isolates; test: Broth microdilution MIC/MBC/MFC, whole panel; assay type: cell-based; details: bactericidal/fungicidal if MBC or MFC not greater than four times the MIC
[27] = 10 μM (DMSO), mean of three ± SEM

Chain of E. coli MurA enzyme (P0A749 whole entry): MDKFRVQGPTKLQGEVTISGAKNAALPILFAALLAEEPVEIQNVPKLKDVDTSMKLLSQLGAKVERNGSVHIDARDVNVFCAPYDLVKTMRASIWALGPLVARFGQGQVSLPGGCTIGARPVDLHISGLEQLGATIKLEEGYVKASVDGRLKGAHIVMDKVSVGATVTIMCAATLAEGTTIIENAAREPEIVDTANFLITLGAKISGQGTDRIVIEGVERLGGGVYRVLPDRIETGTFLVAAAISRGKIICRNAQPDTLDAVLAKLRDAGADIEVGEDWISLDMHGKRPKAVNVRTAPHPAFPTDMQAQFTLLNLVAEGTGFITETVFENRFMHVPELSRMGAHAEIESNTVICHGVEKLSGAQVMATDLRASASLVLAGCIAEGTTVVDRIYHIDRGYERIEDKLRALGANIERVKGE

- MIC [4]: 2 mg/L (≈ 3.3 µM)
- MIC [5]: 16 mg/L (≈ 26.4 µM)
- MIC [6]: 8 mg/L (≈ 13.2 µM)
- MIC [7]: 2 mg/L (≈ 3.3 µM)
- MIC [11]: 8 mg/L (≈ 13.2 µM)
- MIC [12]: 16 mg/L (≈ 26.4 µM)
SMILES: CCOP(=O)(OCC)C(Nc1nc2c(-c3ccc([N+](=O)[O-])cc3)nn(-c3ccccc3)c2s1)c1ccc(N(C)C)cc1 (stereo not shown) [Compound 4, Diethyl((4-(dimethylamino)phenyl)((3-(4-nitrophenyl)-1-phenyl-1H-pyrazolo[4,3-d]thiazol-5-yl)amino)methyl)phosphonate]
- zone of inhibition at 10 µM [1]: 17 ± 0.54 mm
- MFC [2]: 1 to 2 mg/L (≈ 1.65 to 3.3 µM)
- zone of inhibition at 10 µM ([3]; Candida albicans, KA205, read-out: Average diameter of inhibition zone (ZI)): 16 ± 0.67 mm
- MFC [4]: 0.5 mg/L (≈ 0.824 µM)
- MBC [5]: 1 mg/L (≈ 1.65 µM)
- MBC [6]: 1 mg/L (≈ 1.65 µM)
- MFC [7]: 1 mg/L (≈ 1.65 µM)
- zone of inhibition at 10 µM [8]: 16 ± 0.34 mm
- zone of inhibition at 10 µM ([9]; Candida tropicalis, KA205, read-out: Average diameter of inhibition zone (ZI)): 16 ± 0.54 mm
- zone of inhibition at 10 µM [10]: 17 mm
- MBC [11]: 2 mg/L (≈ 3.3 µM)
- zone of inhibition at 10 µM [13]: 16 ± 0.8 mm

SMILES: O=[N+]([O-])c1ccc(-c2nn(-c3ccccc3)c3sc(NC(c4ccccc4O)P(=O)(Oc4ccccc4)Oc4ccccc4)nc23)cc1 (stereo not shown) [Compound 5a, Diphenyl((2-hydroxyphenyl)((3-(4-nitrophenyl)-1-phenyl-1H-pyrazolo[4,3-d]thiazol-5-yl)amino)methyl)phosphonate]
- time of maximum killing rate [14]: 6 h
- IC50 ([15]; IC50, preincubation 0 min): 41 µM
- IC50 ([15]; IC50, preincubation 10 min): 3.8 µM
- remaining activity at 100 µM ([15]; preincubation 10 min): 0%
- Average diameter of inhibition zone (ZI) [1]: 25 ± 0.28 mm
- combination effect [16]: S (FICI ≤ 0.5 (synergism))
- Fractional inhibitory concentration index (ΣFICI) ([16]; combination with fosfomycin): 0.25
- Average diameter of inhibition zone (ZI) [3, 27]: 22 ± 0.76 mm
- MIC [4]: 0.125 mg/L (≈ 0.185 µM)
- MFC [4]: 0.5 mg/L (≈ 0.74 µM)
- effect on outer membrane (SEM image) [17]: perturbation in the membrane and distinct ruptures of the OM integrity
- combination effect [18]: S (FICI ≤ 0.5 (synergism))
- Fractional inhibitory concentration index (ΣFICI) ([18]; combination with fosfomycin): 0.25
- MIC [5]: 0.125 mg/L (≈ 0.185 µM)
- MBC [5]: 0.5 mg/L (≈ 0.74 µM)
- combination effect [19]: S (FICI ≤ 0.5 (synergism))
- Fractional inhibitory concentration index (ΣFICI) ([19]; combination with fluconazole): 0.5
- physical changes (odor, color, clarity, solubility, and form) after irradiation [20]: no changes occurred
- stability of the chemical structure after irradiation ([20]; UV-VIS spectrophotometer): confirmed the stability of the chemical structure
- microbial reduction relative to the initial inoculum [21]: ≥ 3 log10
- MIC [6]: 0.06 mg/L (≈ 0.0888 µM)
- MBC [6]: 0.5 mg/L (≈ 0.74 µM)
- MIC [7]: 0.125 mg/L (≈ 0.185 µM)
- MFC [7]: 1 mg/L (≈ 1.48 µM)
- Average diameter of inhibition zone (ZI) [8, 27]: 23 ± 0.44 mm
- Average diameter of inhibition zone (ZI) [9, 27]: 22 ± 0.43 mm
- time of maximum killing rate / maximum reduction in cell counts [22]: 16 h
- combination effect [23]: S (FICI ≤ 0.5 (synergism))
- Fractional inhibitory concentration index (ΣFICI) ([23]; combination with fosfomycin): 0.5
- Average diameter of inhibition zone (ZI) [10, 27]: 24 ± 0.51 mm
- MIC [11]: 0.06 mg/L (≈ 0.0888 µM)
- MBC [11]: 0.5 mg/L (≈ 0.74 µM)
- MIC [12]: 0.125 mg/L (≈ 0.185 µM)
- Average diameter of inhibition zone (ZI) [13, 27]: 24 ± 0.20 mm
- combination effect [24]: S (FICI ≤ 0.5 (synergism))
- Fractional inhibitory concentration index (ΣFICI) ([24]; combination with fosfomycin): 0.5
- IC50 [25]: > 100 µM

- IC50 ([15]; IC50, preincubation 0 min): 52 ± 0.33 µM
- IC50 ([15]; IC50, preincubation 10 min): 12.7 µM
- RA (residual activity) ([15]; at 100 μM, preincubation 0 min): 52 ± 0.55%
- remaining activity at 100 µM ([15]; preincubation 0 min): < 60%
- remaining activity at 100 µM ([15]; preincubation 10 min): 10 ± 0.92%
- MIC [5]: 16 mg/L (≈ 116 µM)
- MIC [6]: 256 mg/L (≈ 1850 µM)
- MIC [11]: 8 mg/L (≈ 57.9 µM)
- MIC [12]: 8 mg/L (≈ 57.9 µM)
SMILES: C[C@@H]1O[C@@H]1P(=O)(O)O [FO, fosfomycin, reference compound]
- Average diameter of inhibition zone (ZI) [1]: 11 ± 0.23 mm
- zone of inhibition at 10 µM [1]: 11 mm
- MBC [5]: 1 mg/L (≈ 7.24 µM)
- MBC [6]: 1 mg/L (≈ 7.24 µM)
- zone of inhibition at 10 µM [8]: 19 ± 0.13 mm
- zone of inhibition at 10 µM [10]: 18 ± 0.32 mm
- MBC [11]: 0.4 mg/L (≈ 2.9 µM)
- zone of inhibition at 10 µM [13]: 17 ± 0.34 mm
- bactericidal/fungicidal effect [26]: bactericidal and fungicidal activities
